# Measured values reported in ChEMBL document CHEMBL2163220 (J Med Chem, 2012).
# Activity calls are given as the source filed them. No cut-off for these calls is given here.
# Key:
# [1] = target: T1, Progesterone receptor (Homo sapiens) (UniProt P06401); test: Antagonist activity at progesterone receptor in human PC3 cells assessed as reduction in R5020-inducedreceptor transactivation at 1 uM by luciferase reporter gene assay; format: functional, cell-based; settings: PC-3
# T1 sequence (whole entry): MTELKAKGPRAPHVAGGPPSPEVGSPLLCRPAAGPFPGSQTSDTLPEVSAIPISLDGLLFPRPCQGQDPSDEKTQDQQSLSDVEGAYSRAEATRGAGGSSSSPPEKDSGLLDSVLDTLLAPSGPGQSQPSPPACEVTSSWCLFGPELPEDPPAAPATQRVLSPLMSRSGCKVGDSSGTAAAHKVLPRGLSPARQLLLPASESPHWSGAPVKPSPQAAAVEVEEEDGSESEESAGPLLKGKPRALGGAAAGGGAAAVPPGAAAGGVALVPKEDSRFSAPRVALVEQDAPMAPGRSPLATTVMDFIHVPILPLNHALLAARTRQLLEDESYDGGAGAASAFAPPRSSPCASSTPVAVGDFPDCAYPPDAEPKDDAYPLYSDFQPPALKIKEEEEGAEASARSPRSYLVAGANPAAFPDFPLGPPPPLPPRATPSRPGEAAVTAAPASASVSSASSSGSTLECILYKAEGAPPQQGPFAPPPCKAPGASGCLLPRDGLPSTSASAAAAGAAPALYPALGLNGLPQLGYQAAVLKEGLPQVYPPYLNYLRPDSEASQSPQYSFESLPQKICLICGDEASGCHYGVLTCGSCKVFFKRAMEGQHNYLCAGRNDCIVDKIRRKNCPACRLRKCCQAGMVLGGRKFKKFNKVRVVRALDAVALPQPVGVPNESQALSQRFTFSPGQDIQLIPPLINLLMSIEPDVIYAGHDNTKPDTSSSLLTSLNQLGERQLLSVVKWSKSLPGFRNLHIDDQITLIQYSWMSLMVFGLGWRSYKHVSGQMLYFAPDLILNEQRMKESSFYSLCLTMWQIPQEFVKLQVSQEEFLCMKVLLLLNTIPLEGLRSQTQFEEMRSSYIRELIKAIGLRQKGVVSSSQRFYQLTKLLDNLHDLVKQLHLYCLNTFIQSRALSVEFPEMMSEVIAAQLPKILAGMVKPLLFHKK
# How it was run: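 PC-3 cells lack detectable PR, so they were cotransfected with a PR expression plasmid and the MMTV-luc reporter. Compound tested at 1 μM, alone or against transactivation induced by 10 nM R5020. Read-out was luciferase reporter activity.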
# [2] = system: T2, Androgen receptor (Homo sapiens), P10275 [H875Y]; test: Agonist activity at androgen receptor H874Y mutant expressed in human PC3 cells assessed as stimulation of receptor transactivation at 0.1 to 1 uM by luciferase reporter gene assay; format: functional, cell-based; settings: PC-3
# T2 sequence (whole entry): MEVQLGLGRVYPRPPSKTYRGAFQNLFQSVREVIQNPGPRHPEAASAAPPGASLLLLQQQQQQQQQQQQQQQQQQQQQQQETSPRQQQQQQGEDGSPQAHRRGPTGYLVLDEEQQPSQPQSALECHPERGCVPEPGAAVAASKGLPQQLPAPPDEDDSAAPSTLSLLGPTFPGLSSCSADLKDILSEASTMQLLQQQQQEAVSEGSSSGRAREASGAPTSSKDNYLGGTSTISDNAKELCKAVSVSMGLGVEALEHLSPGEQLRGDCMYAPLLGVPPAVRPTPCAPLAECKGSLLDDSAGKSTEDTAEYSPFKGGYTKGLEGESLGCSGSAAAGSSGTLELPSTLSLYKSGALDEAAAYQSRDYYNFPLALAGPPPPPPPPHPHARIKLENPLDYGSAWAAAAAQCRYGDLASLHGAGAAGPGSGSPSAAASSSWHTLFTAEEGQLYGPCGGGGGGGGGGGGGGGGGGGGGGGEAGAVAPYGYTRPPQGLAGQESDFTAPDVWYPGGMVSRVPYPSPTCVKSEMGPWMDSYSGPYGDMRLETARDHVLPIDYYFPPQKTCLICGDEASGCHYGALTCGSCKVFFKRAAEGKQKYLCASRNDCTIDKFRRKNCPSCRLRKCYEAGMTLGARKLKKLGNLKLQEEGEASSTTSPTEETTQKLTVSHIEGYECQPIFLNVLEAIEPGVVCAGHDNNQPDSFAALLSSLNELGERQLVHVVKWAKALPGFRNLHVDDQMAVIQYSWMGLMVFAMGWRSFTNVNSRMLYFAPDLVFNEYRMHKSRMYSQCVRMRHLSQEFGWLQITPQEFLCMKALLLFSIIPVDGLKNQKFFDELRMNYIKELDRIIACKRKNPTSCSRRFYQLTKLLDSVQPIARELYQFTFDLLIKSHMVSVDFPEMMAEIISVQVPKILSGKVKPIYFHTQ
# How it was run: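 Full-length wild-type or mutant AR plasmid transiently transfected into PC-3 cells with MMTV-luc and Renilla luciferase reporters. Cells treated with DMSO vehicle or compound at 0.1 and 1 μM, alone or with 0.1 nM DHT. Luciferase read as relative luciferase units. Run in triplicate.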
compound,measurement,setting,value
Cc1coc2c1C(=O)C(=O)c1c-2ccc2c1CCCC2(C)C [TANSHINONE IIA],Activity,[1],inactive
same,Activity,[2],inactive
